From ChEMBL document CHEMBL1817629, “Design, synthesis, bioconversion, and pharmacokinetics evaluation of new ester prodrugs of olmesartan” (Eur J Med Chem, 2011)

Assays:
[1] = Metabolic stability in rat plasma assessed as compound remaining at 50 ug/mL after 30 mins by LC-MS/MS analysis; format: ADME, cell-free; details: read-out: Stability
Outline: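 Prodrug at 50 μg/mL in rat plasma, incubated 30 min at 37 °C; samples analyzed immediately by LC-MS/MS, reported as percent of compound remaining.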

[2] = Stability of the compound in rat liver microsomes assessed as half life at 1 uM by LC/MS/MS analysis; format: ADME, Microsome
Outline: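 Rat liver microsomes (0.5 mg/mL total protein) with 1.2 mM NADPH in 100 mM phosphate buffer pH 7.4; prodrug added from acetonitrile stock (100 μM) to final 1 μM. Kept at 37 °C, sampled 0, 15, 30, 60, 120 min. Stopped with two volumes cold acetonitrile plus internal standard, centrifuged, supernatant by LC-MS/MS. Mean of duplicate experiments.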

[3] = Stability of the compound in simulated gastric juice assessed as half life at 1 uM by LC/MS/MS analysis; format: physicochemical
Outline: (§1)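 Prodrug added from acetonitrile stock (100 μM) to rat plasma or simulated gastric juice at final 1 μM. Held at 37 °C, sampled 0, 15, 30, 60, 120 min. Quenched with two volumes cold acetonitrile containing internal standard, centrifuged, supernatant analyzed by LC-MS/MS. Half-life as mean of duplicate experiments.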

[4] = Stability of the compound in rat plasma assessed as half life at 1 uM by LC/MS/MS analysis; format: ADME, cell-free; outline: as §1

Structure (SMILES)	remaining at 0.5 h, 50 ug/mL [1] [%]	half-life at 1 µM [2] [min]	half-life at 1 µM [3] [min]	half-life at 1 µM [4] [min]
CCCc1nc(C(C)(C)O)c(C(=O)OCc2c[nH]c(=O)[nH]c2=O)n1Cc1ccc(-c2ccccc2-c2nnn[nH]2)cc1	96.3			
CCCc1nc(C(C)(C)O)c(C(=O)OC(C)OC(=O)C2CCCCC2)n1Cc1ccc(-c2ccccc2-c2nnn[nH]2)cc1 (stereo not drawn)		2.7	928	9.68
CCCc1nc(C(C)(C)O)c(C(=O)OCOC(=O)C23CC4CC(CC(C4)C2)C3)n1Cc1ccc(-c2ccccc2-c2nnn[nH]2)cc1	79.8	2.28	312	10

Further lines, results first:

remaining at 0.5 h, 50 ug/mL [1] [%]	half-life at 1 µM [2] [min]	half-life at 1 µM [3] [min]	half-life at 1 µM [4] [min]	Structure (SMILES)
85.8				CCCc1nc(C(C)(C)O)c(C(=O)OC(C)OC(=O)c2ccccc2)n1Cc1ccc(-c2ccccc2-c2nnn[nH]2)cc1 (stereo not drawn)
90.2				CCCCCCCCOC(=O)c1c(C(C)(C)O)nc(CCC)n1Cc1ccc(-c2ccccc2-c2nnn[nH]2)cc1
	4.95	> 1000	0.956	CCCc1nc(C(C)(C)O)c(C(=O)OCc2oc(=O)oc2C)n1Cc1ccc(-c2ccccc2-c2nnn[nH]2)cc1 [OLMESARTAN MEDOXOMIL]
